Test system: MS2 coat protein
Assay: apparent Kd, MS2 coat protein; higher = weaker binding; RNA-MaP array; FMN 200 µM where present
In short: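 Stalled E. coli RNA polymerase transcribed each design on Illumina sequencing-chip clusters. The clusters were titrated with SNAP-549-labelled MS2 coat protein, starting at 0.7 or 1.5 nM and doubling up to 3 µM, first without ligand and then with constant ligand, in 100 mM Tris-HCl pH 7.5, 80 mM KCl, 4 mM MgCl2, BSA, DTT, yeast tRNA and Tween-20. Green signal was normalised to red-channel RNA signal and to the control-cluster median Fmax. The apparent Kd is the median of filtered binding-curve fits made for each cluster.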

[1] = designed as: OFF switch for flavin mononucleotide, no ligand
[2] = ligand present: flavin mononucleotide, designed as: OFF switch for flavin mononucleotide
[3] = designed as: ON switch for flavin mononucleotide, no ligand
[4] = ligand present: flavin mononucleotide, designed as: ON switch for flavin mononucleotide

| Sequence | apparent Kd [1] [nM] | apparent Kd [2] [nM] | apparent Kd [3] [nM] | apparent Kd [4] [nM] |
| --- | --- | --- | --- | --- |
| AAGUCGCGGUCAGGAUAUCAGAAACAAAUUGACUGAGAAGGGAUGGCACAUGAGGAUCACCCAUGUCGUCGUCGCAGUGGGUGA | 116 | 155 |  |  |
| UUGUUAGGGAGAGGAUAUUGACAUGAGGAUCACCCAUGUAUUUGGGAGUGUUUACUGAAUUCUUACGAGAAGGCUUACGAAAUC | 264 | 186 |  |  |
| GCAGCGCUUGACAUGAGGAUCACCCAUGUUAGAUUGUUAUGUCAGGAUAUAGUCUAGAAACUAGACUAGAAGGGAUAUGCUGCU |  |  | 290 | 34.1 |
| UCAUAUAUACAAGGAUAUCAAUUAUUUACACAUCCUACAUGAGGAUCACCCAUGUUUUAAUAUAUUGAGAAGGUGUAAUGUCGG |  |  | 24.9 | 31.9 |
| UCCGACCUAGGAUAUACCUGGGCCGCCUCGUGUUAUCACCUACAUGAGGAUCACCCAUGUAGAAGGAGGACGGU | 46.7 | 64.1 |  |  |
| UGUUGAUAGCAGAAGGACAUGAGGAUCACCCAUGUAUGGAUACAAAUAUAUGUAGGAUAUGCUAUUAACUAAGAGUGAGCGUUC | 9.12 | 24.4 |  |  |
| ACAUGUUUUGUAGGAUAUCACUAGUUGUGUUAUAUAUUUGUUAUAAUGUAUUGAGAAGGACAUUUACAUGAGGAUCACCCAUGU |  | 7.44 |  |  |
| AGAUCUAGGACAGGAUAUACUGAUGGCUUCAUCGAAGAUGAAGCCAUCACAUGAGGAUCACCCAUGUAGAAGGGUCCUAGAUCA | 14.5 | 14.9 |  |  |
| AGUCGGCGAGGAUAUACAUGAGGAUCACCCAUGUGAUAUAGUGCACGCGUACGUGUACGUAGAAGGCGCUGACA | 13.3 | 40.1 |  |  |
| UUAAAUCAUGUAGGAUAUGCAUGGCGAAGCUACGCAGAAGGACAUGAGGAUCACCCAUGUUAUAGCGUCCAAGUAAGGAUGCAA | 84.8 | 269 |  |  |
| UUGAUGUCAGGAUAUGCUUAAUAUAUUUUAUUAUAAUAUAUACAUGAGGAUCACCCAUGUAGAAGGGACAUUGU | 28.7 | 23.8 |  |  |
| GCGUAACAUGAGGAUCACCCAUGUACCCGAGAAUUCGGGUCGAGAAGGGUGACCGGUCGUUUGGCACAGGAUAUCGACGUUGUG |  |  | 19.4 | 14.5 |
| GCGUUUGUAUCACAUGUAUUACAUGAGGAUCACCCAUGUUACUAGGAUAUGUAUUAGUAUUAUCAACAGAAGGAGUAAGAACGC | 17.5 | 18.3 |  |  |
| GGUUGGCGAGGAUAUACAUGAGGAUCACCCAUGUGGUCCUGUGGCUGAUCUUGCCUUUGUAGAAGGCGCGGAUC | 49.7 | 53.6 |  |  |
| AAAAUCUAUUGAGGAUAUUCAAACACUACAUACGGAGAAGGCAAACAAUCAUGAGGACAUGAGGAUCACCCAUGUUGUGACCAU |  |  | 25.5 | 19.4 |
| UCGUAUAAGGGCAUUACACAUGAGGAUCACCCAUGUACGUUAGAGGAUAUGCAUUCCAGUCGAACGUAGAAGGUUAGAGAAGGG | 307 | 268 |  |  |
| GGUUGGCGAGGAUAUACAUGAGGAUCACCCAUGUGGUCCUGUGGCUGGUAAAACCUUUGUAGAAGGCGCGGGUC | 215 | 240 |  |  |
| GCUGCGUACGUAGGAUAUACAUGAGGAUCACCCAUGUAACUCGGACUCUAAGCGGGUGCGCGCAUGUAGAAGGACGGGCGAGCC | 33.3 | 57.2 |  |  |
| UGUUGUAUUACAGGAUAUCUAUUAUUUGUAUUUAGAGAAGGGUAUUCACAUGAGGAUCACCCAUGUAUAUACGAGGAAGUUGUG |  |  | 61.3 | 58.6 |
| GUUUUGGGAGGAUAUGCGUGGAUUAUUUUCGUAUGUUGUUUACAUGAGGAUCACCCAUGUAGAAGGUCUAGAGC | 39.7 | 133 |  |  |
| UAAAUUAACAAGAAGGCUAACAUGAGGAUCACCCAUGUUGUACAUGGAUAUAGAGGAUAUUGCUAAUAAUUUUUUAUCAUAAUU | 20.8 | 17.6 |  |  |
| UGUGUUAUCGGAGGAUAUCGAUAUCAAACAUGAGGAUCACCCAUGUUGAGGAUCACACAUGUCCACGAGAAGGCCGACGUAGUG |  |  | 7.12 | 7.23 |
| CAGCAUCAUGUAGGAUAUGCGUGGCGAAGCUAUGCAGAAGGACAUGAGGAUCACCCAUGUCUUACUGUGCGUACACAGUUGCUG | 6.87 | 11.3 |  |  |
| GCUUGUAGAGGAUAUACAAGGGCCCAAGCGGCGAGAGCCGCACAUGAGGAUCACCCAUGUAGAAGGCUACUAUA | 192 | 499 |  |  |
| AAGUAGAUCCGAGGAUAUACAUAGUGGAAUCGCUACAUGAGGAUCACCCAUGUAGAAGGCGGAUCUACAGGUACUAAAGUACCA | 14 | 112 |  |  |
| ACGUCACAUGAGGAUCACCCAUGUCAGGCCGGACUAGGAUAUUAUCAUGCAGCGUGACCGUGAGAAGGAGUUGGAU |  |  | 104 | 82.2 |
| AUAUAUAUAUCAGGAUAUGGACAGGCCUGUUCGUAUUAAGACAGUAACAUGAGGAUCACCCAUGUCCAGAAGGGAUAUAUAUAU | 83.9 | 50 |  |  |
| CGCAACUCUGCACAGGUCAACAUGAGGAUCACCCAUGUAUUGAGAAGGAGGAAGAAGAGAGAUUCCUAGGAUAUCAGAGUUGCG | 6.45 | 6.74 |  |  |

| Sequence | apparent Kd [1] [nM] | apparent Kd [2] [nM] | apparent Kd [3] [nM] | apparent Kd [4] [nM] |
| --- | --- | --- | --- | --- |
| UAUUGCGCCGUAAAAUAACACAUGAGGAUCACCCAUGUGACACAGGAUAUGACCAGAUCAGAAAGUCAGAAGGGUGAAAACGGC |  |  | 99.6 | 21.6 |
| GUUACAUGAGGAUCACCCAUGUAUGUGUGGGAGUAAGUGUCUUAGGAUAUCUAUUAUUUAAUUUAAGAGAAGGAAGAUUGUUGU |  |  | 118 | 133 |
| UGAUAGCACAGAGGAUAUGCGUAUAGUUAUCACUACAUGAGGAUCACCCAUGUAGAAGGCUGUGCUAUCUAAGUCGGAAACGAC | 5.85 | 6.11 |  |  |
| GUACAGAAGGAGAAGGGCUAGGAGGUCCAGCUUAUGUGUGUUGCAACAUGAGGAUCACCCAUGUAGCAGGAUAUCCUUUGUACA | 41.1 | 440 |  |  |
| CGCUCAAUUACUUUGAAUAGAAUCAGAAGGCGUUACAUGAGGAUCACCCAUGUUAUGAUGUGUAACGAGGAUAUGAAUUGAGCG | 38.2 | 208 |  |  |
| AUUAACUACAUAGGAUAUUGAUACAUGAGGAUCACCCAUGUCACGUAUUUAUAUUAAACAUUUGACAAGAAGGAUGUGGUUACA |  |  | 17.2 | 7.01 |
| AAACACGGACAUGAGGAUCACCCAUGUGGCGAAAGCCUUGGGAGAAGGCCGAUUGCAAAGCAAUCGGAGGAUAUUCAUACCGUG |  |  | 1250 | 57 |
| CGCGUAUGAGGAUAUGCAUAAAAGGGUGCACUGAGUCUGAGACAUGAGGAUCACCCAUGUAGAAGGCGUGCGCU | 12.9 | 16 |  |  |
| GUUUUCGCAUGAGGAUAUGCUCGCAAUUCAAGAGCAGAAGGUAUGUCUAUAGACAUGAGGAUCACCCAUGUAUUUAUCAUUGAA |  |  | 218 | 58.7 |
| GAAACCUCAGGUUAAGGUUGACGACAUGAGGAUCACCCAUGUAGAAGGACCAAGGCGACCGUACGGUAGGAUAUACACGGGAGG | 10.8 | 24.9 |  |  |
| UUUUACUAGUAAGGAUAUACUAGCGAUUAGCUUGUAGAAGGUGCAGUCUUAUGUAUAACAUGUUAACAUGAGGAUCACCCAUGU |  |  | 125 | 37.6 |
| AGCAUGUGAGGAUAUGCGGACUCCGGUAAAGCUGGAGUCCAGUAGAAGGCACAUGAGGAUCACCCAUGUGAUAA | 85.6 | 106 |  |  |
| AAAGCACAUGAGGAUCACCCAUGUGGAAAUAACACAGGAUAUCUGGCCUAAGCUUAGGCGAGAGAAGGGUGACCUA |  |  | 88.9 | 223 |
| GGAUAGGACAGAGGAUAUACAGAUAGGAUCUACUAUCAAACAGUCCUAACAUGAGGAUCACCCAUGUAGAAGGCUGUCCUAUCG | 21.7 | 80.3 |  |  |
| UUAAUCUAUACAGGAUAUCCAUACGCUGCAUACGGAGAAGGGUAACAAUCAUGAGGACAUGAGGAUCACCCAUGUUUUGAGCAU |  |  | 42.8 | 26.3 |
| CAGGACAGGAAACGGAGCGGCCAACAUGAGGAUCACCCAUGUAAGGAUAUGCCUACUAAAAGUAGGCAGAAGGUACAGAAGGCA | 29.9 | 73.1 |  |  |
| AGUAGAUCAGGAUAUACGUAAAUGGUAAUUAUGUAACUUAUACAUGAGGAUCACCCAUGUAGAAGGGAUCUACA | 19.4 | 51.9 |  |  |
| UUUUAACAUGAGGAUCACCCAUGUGAGGAUAUCGUAAUUUUUAUUAAUAUUAAUAAAACGAGAAGGCACAUUUU | 96.6 | 81 |  |  |
| UCGUACAUUCGAGGAUAUCGGUGAUUAAUAAUACGAGAAGGCGAUUUUAGGCAUAAAGCCUUAGACAUGAGGAUCACCCAUGUA |  |  | 89.7 | 53.7 |
| CGAAGUCCGUAGAAGGGUGACAUGAGGAUCACCCAUGUGCGAGCCGUGGGAGUCAGCGGCUCGCCACAGGAUAUACGGAGCACG |  |  | 30.6 | 26 |
| CCGUUCUGAGGAUAUCCACCCUCAUACAUGAGGAUCACCCAUGUUCACCCUUGGGUUCCCGGAGAAGGCAGUUUUC | 232 | 467 |  |  |
| UUUCCGCGAGGAUAUGCGGGCUGUGCUUUUCAUUUCUUACCACAUGAGGAUCACCCAUGUAGAAGGUGCUUCUU | 154 | 136 |  |  |
| AAUAAAUAGGAGGAUAUCGUAUCGGAAACGAUACGAGAAGGUCUAACAUGAGGAUCACCCAUGUUCCUCAAUAA | 33.1 | 95.8 |  |  |
| CCUCGACGGUAGGAUAUCGUCAAACUAUUGUGAUGAGAAGGACUGACAUGAGGAUCACCCAUGUUAACGUGAUG | 18 | 26.2 |  |  |
| AUUAUGACCGAGUAAAGCUUCAAAACAUGAGGAUCACCCAUGUAGGAUAUCAGCACGAUAAGUGCUGAGAAGGACAUCUCGGUC | 14.3 | 15.1 |  |  |
| UCAGGCUUCGAGAAGGACAUGAGGAUCACCCAUGUUAGUGUGAAGCAGCCGUGAGGCUGCAUCAUGUAGGAUAUCGGAGUCUGC | 25.5 | 189 |  |  |
| AAAAAGUGAGGAUAUACGCUGUGGAGUAGACACAACCAGACGUAGAAGGCACAUGAGGAUCACCCAUGUCCAAA | 24.9 | 51.9 |  |  |
